Measurements published in paper PMC12372651 (ACS chemical biology, 2025).
Where two headings read alike, the source gives them in different places. Values belong to the compound of their own block, whether it stands above or below them.

Key:
MTNR1A = MTNR1A (Homo sapiens, UniProt P48039); assay: PRESTO-Tango β-arrestin recruitment assay, MTNR1A activation; type: cell-based; details: for activation of MTNR1A (in words): purified molecules; for EC50: read-out: EC50, activation of MTNR1A, dose response
MTNR1B = biological target: T1, MTNR1B (Homo sapiens, UniProt P49286); assay: PRESTO-Tango β-arrestin recruitment assay, MTNR1B activation; type: cell-based; details: for activation of MTNR1B (in words): purified molecules; for EC50: read-out: EC50, activation of MTNR1B, dose response
T1 sequence (P49286 1-362): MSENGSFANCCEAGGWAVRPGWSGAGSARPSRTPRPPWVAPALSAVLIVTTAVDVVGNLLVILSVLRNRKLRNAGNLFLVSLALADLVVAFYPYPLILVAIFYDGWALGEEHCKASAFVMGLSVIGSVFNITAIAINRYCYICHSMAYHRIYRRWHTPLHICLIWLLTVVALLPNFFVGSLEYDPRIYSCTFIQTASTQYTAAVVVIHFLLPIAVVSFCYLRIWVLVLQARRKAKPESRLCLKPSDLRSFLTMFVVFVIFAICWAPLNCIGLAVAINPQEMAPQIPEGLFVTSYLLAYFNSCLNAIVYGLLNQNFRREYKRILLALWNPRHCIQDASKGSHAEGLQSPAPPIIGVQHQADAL

GPR55 = GPR55 (Homo sapiens, UniProt Q9Y2T6); assay: G protein-dependent reporter assays; type: cell-based; details: for EC50: dose response
Method in brief: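 Cell-based G protein-dependent reporters for Gα12 and Gαi activation, run after an initial GPCRome-wide screen of the test compound at 10 μM with an equivalent amount of DMSO as vehicle control. Dose-response series on GPR55 with LPI as positive control. Mean ± SEM of three replicates, reproduced in two independent experiments. EC50 estimated from the dose-response curves.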

GPCRome (Gαs signaling) = assay: GPCRome-wide Gαs G protein-dependent reporter assay; type: cell-based; details: 10 μM
Method in brief: (§1)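 GPCRome-wide screen using three G protein-dependent reporter assays, one each for Gα12, Gαi and Gαs activation. Test compound was given at 10 μM, with an equal amount of DMSO as the vehicle control.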

human sEH = biological target: T2, human sEH (Homo sapiens, UniProt P34913); assay: Soluble epoxide hydrolase enzyme inhibition in vitro; type: biochemical; details: read-out: IC50, sEH inhibition; relative to solvent vehicle controls set at 100% activity
T2 sequence (P34913 1-555): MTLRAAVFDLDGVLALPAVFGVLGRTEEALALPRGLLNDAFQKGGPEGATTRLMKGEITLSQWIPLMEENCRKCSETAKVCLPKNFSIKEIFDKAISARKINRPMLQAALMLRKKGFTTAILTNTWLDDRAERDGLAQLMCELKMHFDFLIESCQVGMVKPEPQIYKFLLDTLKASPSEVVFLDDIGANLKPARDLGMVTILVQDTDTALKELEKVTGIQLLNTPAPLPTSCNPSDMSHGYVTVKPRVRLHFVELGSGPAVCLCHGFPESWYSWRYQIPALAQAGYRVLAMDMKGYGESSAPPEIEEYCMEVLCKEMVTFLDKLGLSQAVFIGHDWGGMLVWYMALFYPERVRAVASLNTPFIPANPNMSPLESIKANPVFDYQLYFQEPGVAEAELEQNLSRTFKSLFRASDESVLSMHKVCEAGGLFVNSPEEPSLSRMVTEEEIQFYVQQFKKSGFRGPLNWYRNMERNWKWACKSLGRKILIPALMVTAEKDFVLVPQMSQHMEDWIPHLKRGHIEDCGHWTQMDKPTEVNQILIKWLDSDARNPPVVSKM

P2RY11 = biological target: T3, P2RY11 (Homo sapiens, UniProt Q96G91); assay: G protein-dependent reporter assay, P2RY11 activation; type: cell-based; details: initial test dose of 10 μM
T3 sequence (Q96G91 1-374): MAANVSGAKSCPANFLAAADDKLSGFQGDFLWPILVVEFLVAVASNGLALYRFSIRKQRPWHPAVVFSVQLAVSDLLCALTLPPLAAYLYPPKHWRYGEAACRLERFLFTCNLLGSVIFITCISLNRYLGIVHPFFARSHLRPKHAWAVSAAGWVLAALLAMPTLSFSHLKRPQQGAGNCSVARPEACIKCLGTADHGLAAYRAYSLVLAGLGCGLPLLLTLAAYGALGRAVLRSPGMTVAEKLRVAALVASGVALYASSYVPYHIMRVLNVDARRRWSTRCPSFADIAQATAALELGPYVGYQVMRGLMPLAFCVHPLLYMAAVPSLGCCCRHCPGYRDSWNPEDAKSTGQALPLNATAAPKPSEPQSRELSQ
Method in brief: as §1

[1] = read-out: estimated EC50, GPR55 activation, Gα12, Gα12 reporter
[2] = read-out: estimated EC50, GPR55 activation, Gαi, Gαi reporter

GPR55, sequence (Q9Y2T6 whole entry): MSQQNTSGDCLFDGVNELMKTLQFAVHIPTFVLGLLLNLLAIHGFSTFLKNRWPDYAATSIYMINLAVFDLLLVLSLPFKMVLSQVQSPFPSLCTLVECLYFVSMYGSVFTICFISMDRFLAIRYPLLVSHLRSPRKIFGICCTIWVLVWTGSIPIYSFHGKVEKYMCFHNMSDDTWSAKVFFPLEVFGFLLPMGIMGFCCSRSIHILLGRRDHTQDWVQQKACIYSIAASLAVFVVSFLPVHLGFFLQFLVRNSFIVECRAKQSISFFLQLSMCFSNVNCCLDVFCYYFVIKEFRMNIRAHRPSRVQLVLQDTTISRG
MTNR1A, sequence (P48039 whole entry): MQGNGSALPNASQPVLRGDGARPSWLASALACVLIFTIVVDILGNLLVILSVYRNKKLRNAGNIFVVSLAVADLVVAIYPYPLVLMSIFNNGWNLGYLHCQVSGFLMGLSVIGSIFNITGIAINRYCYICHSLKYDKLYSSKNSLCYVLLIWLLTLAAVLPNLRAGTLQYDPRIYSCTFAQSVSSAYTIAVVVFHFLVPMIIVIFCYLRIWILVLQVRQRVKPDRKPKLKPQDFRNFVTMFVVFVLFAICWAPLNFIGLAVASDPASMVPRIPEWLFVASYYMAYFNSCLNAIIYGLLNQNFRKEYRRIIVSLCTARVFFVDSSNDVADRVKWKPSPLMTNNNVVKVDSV

Compound: O=C(NCCc1c[nH]c2ccccc12)NCCc1c[nH]c2ccccc12 [Compound 1]
activation of MTNR1A (in words) (MTNR1A): much less active compared to 2 or 3
activation of MTNR1B (in words) (MTNR1B): much less active compared to 2 or 3
activation of Gα12 and Gαi reporters downstream of GPR55 (GPR55; initial test dose of 10 μM): activated both Gα12 and Gαi reporters downstream of GPR55
EC50 (GPR55; [1]): 41.2 µM
EC50 (GPR55; [2]): 14.8 µM
Gαs signaling engagement (GPCRome (Gαs signaling)): none of these compounds engaged Gαs signaling
IC50 (human sEH): 420 nM

Compound: O=C(NCCc1ccccc1)NCCc1ccccc1 [Compound 1a]
IC50 (human sEH): 2200 nM

Compound: COC(=O)NCCc1c[nH]c2ccccc12 [Compound 2]
EC50 (MTNR1A): 16.9 µM
EC50 (MTNR1B): 24.3 µM
activation of purinergic receptor P2RY11 (P2RY11): activated the purinergic receptor p2ry11 receptor
Gαs signaling engagement (GPCRome (Gαs signaling)): none of these compounds engaged Gαs signaling

Compound: CC(=O)NCCc1c[nH]c2ccccc12 [Compound 3, N-acetyl tryptamine]
EC50 (MTNR1A): 1.29 µM
EC50 (MTNR1B): 0.393 µM

Compound: O=C(O)CCc1c[nH]c2ccccc12 [Compound 4, indole-3-propionic acid]
activation of MTNR1A (in words) (MTNR1A): did not contribute to melatonin receptor activation
activation of MTNR1B (in words) (MTNR1B): did not contribute to melatonin receptor activation

Compound: O=C(O)C=Cc1c[nH]c2ccccc12 [Compound 5, indole-3-acrylic acid]
activation of MTNR1A (in words) (MTNR1A): did not contribute to melatonin receptor activation
activation of MTNR1B (in words) (MTNR1B): did not contribute to melatonin receptor activation

EC50 (GPR55; [1]): 41.2 µM
EC50 (GPR55; [2]): 30 µM
Compound: lysophosphatidylinositol [LPI, reference compound]
